Data from ChEMBL document CHEMBL2406937, “Discovery of Pyridones As Oral AMPK Direct Activators” (ACS Med Chem Lett, 2013).
Converted amounts (≈) assume the structure as drawn. The source made the active and inactive calls. The rule behind the calls is not given here.

Experiments:
[1] = biological target: AMP-activated protein kinase (AMPK) alpha-1/beta-1/gamma-1 (Homo sapiens) (UniProt P54619+Q9Y478+Q13131); test: Activation of human recombinant AMPK alpha1beta1gamma1 by FRET assay; assay type: protein-complex assay
Chain of AMP-activated protein kinase (AMPK) alpha-1/beta-1/gamma-1 (Homo sapiens) (P54619 whole entry): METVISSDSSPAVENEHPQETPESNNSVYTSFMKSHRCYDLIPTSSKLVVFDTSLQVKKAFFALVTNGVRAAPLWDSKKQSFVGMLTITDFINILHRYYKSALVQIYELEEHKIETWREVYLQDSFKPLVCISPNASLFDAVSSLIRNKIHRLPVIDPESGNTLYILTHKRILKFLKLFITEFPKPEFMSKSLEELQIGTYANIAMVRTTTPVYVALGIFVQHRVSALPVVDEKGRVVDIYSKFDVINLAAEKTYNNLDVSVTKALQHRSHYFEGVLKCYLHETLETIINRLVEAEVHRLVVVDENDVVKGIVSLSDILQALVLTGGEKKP
Chain of AMP-activated protein kinase (AMPK) alpha-1/beta-1/gamma-1 (Homo sapiens) (Q13131 whole entry partner): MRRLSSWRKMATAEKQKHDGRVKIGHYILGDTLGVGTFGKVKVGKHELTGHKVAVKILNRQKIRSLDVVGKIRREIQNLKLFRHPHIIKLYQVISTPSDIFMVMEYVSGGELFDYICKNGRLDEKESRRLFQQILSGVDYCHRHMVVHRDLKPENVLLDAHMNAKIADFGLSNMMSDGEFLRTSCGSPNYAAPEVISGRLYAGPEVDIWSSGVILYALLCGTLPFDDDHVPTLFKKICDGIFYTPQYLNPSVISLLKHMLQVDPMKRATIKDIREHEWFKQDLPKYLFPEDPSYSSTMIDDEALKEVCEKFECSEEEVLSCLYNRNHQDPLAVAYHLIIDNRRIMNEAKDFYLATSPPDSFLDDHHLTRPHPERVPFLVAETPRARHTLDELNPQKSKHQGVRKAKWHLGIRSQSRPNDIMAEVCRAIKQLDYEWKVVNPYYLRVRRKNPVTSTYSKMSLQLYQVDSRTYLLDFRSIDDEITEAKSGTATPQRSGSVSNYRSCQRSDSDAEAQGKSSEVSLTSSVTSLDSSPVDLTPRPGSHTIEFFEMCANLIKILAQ
Chain of AMP-activated protein kinase (AMPK) alpha-1/beta-1/gamma-1 (Homo sapiens) (Q9Y478 2-270 partner limits assumed): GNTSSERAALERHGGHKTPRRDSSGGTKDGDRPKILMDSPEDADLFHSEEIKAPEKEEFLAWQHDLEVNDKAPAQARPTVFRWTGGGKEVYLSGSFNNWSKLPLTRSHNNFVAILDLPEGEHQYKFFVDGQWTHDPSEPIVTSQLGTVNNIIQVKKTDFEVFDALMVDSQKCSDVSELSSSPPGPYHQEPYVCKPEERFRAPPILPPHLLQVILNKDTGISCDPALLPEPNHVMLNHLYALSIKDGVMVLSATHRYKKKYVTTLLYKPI
Outline: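 Activation of the α1β1γ1 heterotrimer, reported as pEC200 = −log(concentration giving a 2-fold increase in AMPK activity). Values are means of at least 2 independent experiments.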

[2] = Plasma protein binding in mouse; assay type: ADME, cell-free; conditions: read-out: PPB (converted)
[3] = Clearance in mouse at 1 mg/kg, iv; assay type: ADME, organism-based; set-up: dose 1 mg/kg, route intravenous; conditions: in vivo
Outline: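 Mouse iv pharmacokinetics. 1 mg/kg given as a solution in DMSO/hydroxypropyl-β-cyclodextrin 20% in pH 7 buffer (5:95). Blood clearance is determined.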

[4] = biological target: AMPK alpha2/beta2/gamma1 (Homo sapiens) (UniProt P54646+O43741+P54619); test: Activation of human recombinant AMPK alpha2beta2gamma1; assay type: protein-complex assay
Chain of AMPK alpha2/beta2/gamma1 (Homo sapiens) (O43741 whole entry, looked up): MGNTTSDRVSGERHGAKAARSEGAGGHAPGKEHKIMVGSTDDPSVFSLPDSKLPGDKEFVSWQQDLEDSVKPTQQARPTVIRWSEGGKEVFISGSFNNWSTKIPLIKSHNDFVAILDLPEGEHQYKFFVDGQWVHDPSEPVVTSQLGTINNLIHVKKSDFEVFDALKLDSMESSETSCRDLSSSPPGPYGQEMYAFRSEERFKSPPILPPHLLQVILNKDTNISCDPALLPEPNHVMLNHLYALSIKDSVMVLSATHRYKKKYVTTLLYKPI
Chain of AMPK alpha2/beta2/gamma1 (Homo sapiens) (P54619 whole entry, looked up): as the sequence (P54619 whole entry) above
Chain of AMPK alpha2/beta2/gamma1 (Homo sapiens) (P54646 whole entry, looked up): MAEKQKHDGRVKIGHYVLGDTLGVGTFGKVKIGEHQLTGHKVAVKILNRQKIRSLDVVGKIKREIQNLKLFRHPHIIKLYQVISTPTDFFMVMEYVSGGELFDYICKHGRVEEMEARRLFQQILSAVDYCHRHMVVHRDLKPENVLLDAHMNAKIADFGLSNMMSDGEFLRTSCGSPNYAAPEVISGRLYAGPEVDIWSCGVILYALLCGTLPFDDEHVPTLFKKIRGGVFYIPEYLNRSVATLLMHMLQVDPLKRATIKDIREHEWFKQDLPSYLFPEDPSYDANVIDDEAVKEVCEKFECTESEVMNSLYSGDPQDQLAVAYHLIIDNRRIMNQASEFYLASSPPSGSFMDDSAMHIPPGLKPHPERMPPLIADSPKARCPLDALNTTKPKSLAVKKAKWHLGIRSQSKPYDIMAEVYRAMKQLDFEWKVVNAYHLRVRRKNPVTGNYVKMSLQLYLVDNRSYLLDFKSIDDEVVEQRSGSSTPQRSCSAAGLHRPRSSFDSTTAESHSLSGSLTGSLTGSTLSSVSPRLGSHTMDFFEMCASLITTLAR

[5] = biological target: AMPK alpha1/beta2/gamma1 (Homo sapiens) (UniProt O43741+P54619+Q13131); test: Activation of human recombinant AMPK alpha1beta2gamma1; assay type: protein-complex assay
Chain of AMPK alpha1/beta2/gamma1 (Homo sapiens) (O43741 whole entry, looked up): as the sequence (O43741 whole entry, looked up) above
Chain of AMPK alpha1/beta2/gamma1 (Homo sapiens) (P54619 whole entry, looked up): as the sequence (P54619 whole entry) above
Chain of AMPK alpha1/beta2/gamma1 (Homo sapiens) (Q13131 whole entry, looked up): as the sequence (Q13131 whole entry partner) above

[6] = Permeability of the compound by PAMPA; assay type: ADME; conditions: read-out: permeability
Outline: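 Passive permeability is measured by parallel artificial membrane permeability assay (PAMPA).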

[7] = Solubility of the compound; assay type: physicochemical
Outline: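 Solubility is the soluble fraction of the oral formulation (HPMC K100 0.5%/Tween 80 0.1% in pH 7 buffer) made by ball milling from solid powder. The maximum is […].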

[8] = biological target: AMPK alpha2/beta2/gamma3 (Homo sapiens) (UniProt P54646+O43741+Q9UGI9); test: Activation of human recombinant AMPK alpha2beta2gamma3; assay type: protein-complex assay
Chain of AMPK alpha2/beta2/gamma3 (Homo sapiens) (O43741 whole entry, looked up): as the sequence (O43741 whole entry, looked up) above
Chain of AMPK alpha2/beta2/gamma3 (Homo sapiens) (P54646 whole entry, looked up): as the sequence (P54646 whole entry, looked up) above
Chain of AMPK alpha2/beta2/gamma3 (Homo sapiens) (Q9UGI9 whole entry, looked up): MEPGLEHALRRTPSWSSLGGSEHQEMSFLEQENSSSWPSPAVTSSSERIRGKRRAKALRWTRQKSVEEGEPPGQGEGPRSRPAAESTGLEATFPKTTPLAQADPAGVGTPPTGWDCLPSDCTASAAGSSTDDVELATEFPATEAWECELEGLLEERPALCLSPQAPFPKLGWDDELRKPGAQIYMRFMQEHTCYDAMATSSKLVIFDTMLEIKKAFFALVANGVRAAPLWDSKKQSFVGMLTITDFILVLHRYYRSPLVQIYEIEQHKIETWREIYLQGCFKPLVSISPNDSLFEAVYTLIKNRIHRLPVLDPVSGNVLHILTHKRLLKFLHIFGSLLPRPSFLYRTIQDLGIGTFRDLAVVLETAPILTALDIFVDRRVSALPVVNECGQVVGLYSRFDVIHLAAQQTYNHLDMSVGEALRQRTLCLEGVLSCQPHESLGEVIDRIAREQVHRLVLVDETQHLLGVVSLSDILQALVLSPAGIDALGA

[9] = Oral bioavailability in mouse at 5 mg/kg; assay type: ADME, organism-based; conditions: in vivo
Outline: (§1)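 Mouse pharmacokinetics. Oral dosing at 5 or 30 mg/kg as a suspension in HPMC K100 0.5%/Tween 80 0.1% in pH 7 buffer. AUC is measured in blood. Bioavailability is taken against an iv dose of 1 mg/kg.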

[10] = AUC in mouse at 5 mg/kg, po; assay type: ADME, organism-based, Plasma; set-up: dose 5 mg/kg, route oral; conditions: blood; outline: as §1
[11] = tested on: Mus musculus; test: Antidiabetic activity in ob/ob mouse assessed as reduction in blood glucose level at 100 mg/kg, po bid for 5 days in presence of P-gp inhibitor GF120918 relative to control; assay type: functional; set-up: scale not given: the % may be the effect or the level left
Outline: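 ob/ob mice receive chronic oral treatment at 100 mg/kg co-administered with the P-gp inhibitor. The blood glucose reduction is assessed against control.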

[12] = Dissociation constant, pKa of the compound; assay type: physicochemical
[13] = Oral bioavailability in mouse at 30 mg/kg; assay type: ADME, organism-based; conditions: in vivo; outline: as §1
[14] = AUC in mouse at 30 mg/kg, po; assay type: ADME, organism-based, Plasma; set-up: dose 30 mg/kg, route oral; conditions: blood; outline: as §1
[15] = tested on: Mus musculus; test: Antidiabetic activity in ob/ob mouse assessed as reduction in blood glucose level at 10 mg/kg, po bid for 5 days measured 12 hrs after last dose relative to control; assay type: functional; set-up: scale not given: the % may be the effect or the level left
Outline: (§2)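 ob/ob mice are gavaged bid for 5 days at 10 or 30 mg/kg without P-gp inhibitor. Blood glucose is measured 12 h after the last gavage and compared with control.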

[16] = tested on: Blood; test: Ratio of AUC in mouse blood in presence of P-gp inhibitor GF120918 to AUC in mouse blood at 30 mg/kg, po; assay type: ADME, organism-based; set-up: dose 30 mg/kg, route oral; conditions: in vivo
Outline: (§3)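 Mice are dosed orally (5 or 30 mg/kg) as a suspension in HPMC K100 0.5%/Tween 80 0.1% in pH 7 buffer, alone or co-administered with the P-gp inhibitor GF120918 at 30 mg/kg. Mean blood AUC with the inhibitor is compared with AUC without it.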

[17] = tested on: Mus musculus; test: Antidiabetic activity in ob/ob mouse assessed as reduction in blood glucose level at 30 mg/kg, po bid for 5 days measured 12 hrs after last dose relative to control; assay type: functional; set-up: scale not given: the % may be the effect or the level left; outline: as §2
[18] = biological target: AMPK alpha1/beta1/gamma3 (Homo sapiens) (UniProt Q9Y478+Q13131+Q9UGI9); test: Activation of human recombinant AMPK alpha1beta1gamma3; assay type: protein-complex assay
Chain of AMPK alpha1/beta1/gamma3 (Homo sapiens) (Q13131 whole entry partner): as the sequence (Q13131 whole entry partner) above
Chain of AMPK alpha1/beta1/gamma3 (Homo sapiens) (Q9UGI9 whole entry partner): as the sequence (Q9UGI9 whole entry, looked up) above
Chain of AMPK alpha1/beta1/gamma3 (Homo sapiens) (Q9Y478 2-270 limits assumed): as the sequence (Q9Y478 2-270 partner limits assumed) above

[19] = tested on: Blood; test: Ratio of AUC in mouse blood in presence of P-gp inhibitor GF120918 to AUC in mouse blood at 5 mg/kg, po; assay type: ADME, organism-based; set-up: dose 5 mg/kg, route oral; conditions: in vivo; outline: as §3
[20] = biological target: AMPK alpha2/beta1/gamma1 (Homo sapiens) (UniProt P54646+P54619+Q9Y478); test: Activation of human recombinant AMPK alpha2beta1gamma1; assay type: protein-complex assay
Chain of AMPK alpha2/beta1/gamma1 (Homo sapiens) (P54619 whole entry partner): as the sequence (P54619 whole entry) above
Chain of AMPK alpha2/beta1/gamma1 (Homo sapiens) (P54646 whole entry): as the sequence (P54646 whole entry, looked up) above
Chain of AMPK alpha2/beta1/gamma1 (Homo sapiens) (Q9Y478 2-270 partner limits assumed): as the sequence (Q9Y478 2-270 partner limits assumed) above

[21] = biological target: AMPK alpha1/beta1/gamma2 (Homo sapiens) (UniProt Q9UGJ0+Q9Y478+Q13131); test: Activation of human recombinant AMPK alpha1beta1gamma2; assay type: protein-complex assay
Chain of AMPK alpha1/beta1/gamma2 (Homo sapiens) (Q13131 whole entry partner): as the sequence (Q13131 whole entry partner) above
Chain of AMPK alpha1/beta1/gamma2 (Homo sapiens) (Q9UGJ0 whole entry): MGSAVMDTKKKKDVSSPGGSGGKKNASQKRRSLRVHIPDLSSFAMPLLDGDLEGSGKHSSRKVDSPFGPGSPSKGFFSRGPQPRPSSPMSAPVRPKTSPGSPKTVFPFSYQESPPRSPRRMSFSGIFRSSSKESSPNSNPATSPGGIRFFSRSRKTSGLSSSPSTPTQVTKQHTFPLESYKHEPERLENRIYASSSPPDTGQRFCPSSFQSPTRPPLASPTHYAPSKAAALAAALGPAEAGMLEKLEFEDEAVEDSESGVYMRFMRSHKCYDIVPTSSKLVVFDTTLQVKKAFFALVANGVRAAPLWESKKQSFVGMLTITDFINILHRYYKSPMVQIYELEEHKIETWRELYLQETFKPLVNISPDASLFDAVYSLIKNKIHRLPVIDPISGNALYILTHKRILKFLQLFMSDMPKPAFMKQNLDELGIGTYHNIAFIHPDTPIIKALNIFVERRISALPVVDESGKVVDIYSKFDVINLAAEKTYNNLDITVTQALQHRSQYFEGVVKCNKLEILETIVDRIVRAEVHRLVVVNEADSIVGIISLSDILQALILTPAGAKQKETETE
Chain of AMPK alpha1/beta1/gamma2 (Homo sapiens) (Q9Y478 2-270 partner limits assumed): as the sequence (Q9Y478 2-270 partner limits assumed) above

| pEC200 [1] | fraction unbound [2] | clearance [3] [mL/min/kg] | Papp [6] [×10⁻⁶ cm/s] | solubility [7] [µg/mL] | bioavailability [9] [%] | AUC [10] [ng·h/mL] | SMILES | also measured |
| --- | --- | --- | --- | --- | --- | --- | --- | --- |
| 7.5 | < 0.001 | 0.7 | 0.48 | 129 (≈ 343 µM) | 14 | 17000 | Cc1ccc(-c2ccc(-n3c(Cl)cc4[nH]c(=O)c(C#N)c(O)c43)cc2)cc1 | pEC200 [4]: 5.5; pEC200 [5]: < 4.5; pEC200 [8]: 5.5 |
| 8.1 | < 0.001 | 0.9 | < 0.07 | 186 (≈ 506 µM) | 21 | 19500 | N#Cc1c(O)c2c(cc(Cl)n2-c2ccc(-c3ccsc3)cc2)[nH]c1=O | Activity [4]: Active; Activity [11]: 17%; pKa [12]: < 2 |
| 8 | 0.007 | 2.4 | < 0.04 | 500 (≈ 1340 µM) | < 1 | 70 | COc1cccc(-c2ccc(-n3ccc4[nH]c(=O)c(C#N)c(O)c43)cc2)c1O | – |
| 8.5 | 0.013 | 24 | < 0.3 | 500 (≈ 1390 µM) | 2 | 80 | N#Cc1c(O)c2c(-c3ccc(-c4ccccc4O)cc3)csc2[nH]c1=O | – |
| 6.8 | – | – | < 0.08 | 59 (≈ 165 µM) | – | – | COc1ccc(-c2ccc(-n3ccc4[nH]c(=O)c(C#N)c(O)c43)cc2)cc1 | – |
| 5.3 | – | – | – | – | – | – | COc1cccc(-c2ccc(-n3ccc4[nH]c(=O)c(C#N)c(O)c43)cc2)c1 | – |
| 5.5 | – | – | – | – | – | – | COc1ccccc1-c1ccc(-n2ccc3[nH]c(=O)c(C#N)c(O)c32)cc1 | – |
| 8.7 | < 0.001 | 1 | < 0.06 | 325 (≈ 646 µM) | 0.5 | 403 | COc1cccc(-c2ccc(-n3c(Cl)cc4[nH]c(=O)c(-c5cccc(C(=O)O)c5)c(O)c43)cc2)c1O | – |
| 7.8 | – | 34 | – | – | – | – | N#Cc1c(O)c2c(ccn2-c2ccc(-c3ccccc3O)cc2)[nH]c1=O | bioavailability [13]: 10%; AUC [14]: 1490 ng·h/mL |
| 7.6 | < 0.001 | 0.3 | 11 | 25 (≈ 54.5 µM) | 15 | 41300 | COc1cccc(-c2ccc(-n3c(Cl)cc4[nH]c(=O)c(-c5ccccc5)c(O)c43)cc2)c1O | Activity [4]: Active; Activity [15]: 13%; Ratio AUC [16]: 2; Activity [17]: 17% |
| 6.3 | 0.002 | 12 | 15 | 20 (≈ 54.8 µM) | 50 | 3410 | CCc1ccc(-n2c(Cl)cc3[nH]c(=O)c(-c4ccccc4)c(O)c32)cc1 | pKa [12]: 6 |
| 9.2 | < 0.001 | 3 | < 0.3 | 42.5 (≈ 104 µM) | 3 | 892 | COc1cccc(-c2ccc(-n3c(Cl)cc4[nH]c(=O)c(C#N)c(O)c43)cc2)c1O | Activity [18]: Active; pEC200 [4]: 7.3; Activity [11]: 18%; Activity [5]: Active; Ratio AUC [19]: 10; pEC200 [8]: 7.3; Activity [20]: Active; Activity [21]: Active |
